According to ChEMBL document CHEMBL1641572, “Vasorelaxant effect of flavonoids through calmodulin inhibition: Ex vivo, in vitro, and in silico approaches” (Bioorg Med Chem, 2011):
Calls of active or inactive are those of the source. The calls are words filed in the database; no cut-off is given here.

Columns and labels:
Calmodulin-1 [1] = target: T1, Calmodulin-1 (Homo sapiens, UniProt P0DP23); assay: Inhibition of human recombinant calmodulin assessed as inhibition of calmodulin-sensitive cAMP phosphodiesterase activation after 15 mins by spectrophotometric analysis
Aorta [2] = assay: Vasorelaxant activity in Wistar rat endothelium-denuded thoracic aortic ring assessed as inhibition of noradrenaline-induced contraction treated after noradrenaline challenge measured after 60 mins in presence of chlorpromazine; assay type: functional, tissue-based
Method in brief: (§1)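 Rat aortic rings (endothelium intact or denuded) in 37 °C Krebs under 3.0 g tension were preincubated with chlorpromazine (1 µM). They were then contracted with NA, and compound was added in quarter-log cumulative concentrations while isometric tension was recorded. n=6 animals.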

Aorta [3] = assay: Vasorelaxant activity in Wistar rat endothelium-intact thoracic aortic ring assessed as inhibition of noradrenaline-induced contraction treated after noradrenaline challenge measured after 60 mins in presence of chlorpromazine; assay type: functional, tissue-based; method in brief: as §1
Aorta [4] = assay: Vasorelaxant activity in Wistar rat endothelium-intact thoracic aortic ring assessed as inhibition of noradrenaline-induced contraction treated after noradrenaline challenge measured after 60 mins; assay type: functional, tissue-based; details: for IC50: 1 h
Method in brief: (§2)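 Thoracic aortic rings (3–5 mm) from Wistar rats (200–300 g), endothelium intact or manually removed, were held in Krebs at 37 °C gassed O2/CO2 (9:1) at 3.0 g resting tension. Three NA (0.1 µM) primings were given; endothelium status was checked by carbachol (1 µM) relaxation. Rings precontracted with NA received compounds in quarter-log cumulative concentrations under isometric recording. n=6 animals.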

Calmodulin-1 [5] = target: T1, Calmodulin-1; assay: Ratio of chlorpromazine IC50 to compound IC50 for human recombinant calmodulin
Aorta [6] = assay: Vasorelaxant activity in Wistar rat endothelium-intact thoracic aortic ring assessed as inhibition of noradrenaline-induced contraction treated after noradrenaline challenge measured after 60 mins relative to control; assay type: functional; details: 1 h
Aorta [7] = assay: Vasorelaxant activity in Wistar rat endothelium-denuded thoracic aortic ring assessed as inhibition of noradrenaline-induced contraction treated after noradrenaline challenge measured after 60 mins relative to control; assay type: functional; details: 1 h
Aorta [8] = assay: Vasorelaxant activity in Wistar rat endothelium-denuded thoracic aortic ring assessed as inhibition of noradrenaline-induced contraction treated after noradrenaline challenge measured after 60 mins; assay type: functional, tissue-based; details: for IC50: 1 h; method in brief: as §2
Calmodulin-1 [9] = target: T1, Calmodulin-1; assay: Inhibition of calmodulin assessed as inhibition of calmodulin-calcium-PDE1 complex formation
Method in brief: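 Human recombinant CaM (0.08 µg) was preincubated 30 min with 0.015 units bovine-brain PDE1 and 0.063 units 5'-nucleotidase in Tris–HCl/imidazole buffer with Mg acetate, 2.5 mM CaCl2 and BSA, pH 7.0. Compounds at 0.5–65 µM in ACN/water (1:1) were added for 30 min. cAMP started a 15-min reaction, and malachite green read phosphate at 700 nm. IC50 came from hyperbolic fit, n≥6.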

Calmodulin-1 [10] = target: T1, Calmodulin-1; assay: Inhibition of calmodulin assessed as inhibition of calmodulin-calcium-[…] complex formation

Structure (SMILES)	inhibition (Calmodulin-1 [1])	Activity (Aorta [2])	Activity (Aorta [3])	inhibition (Aorta [4])	IC50 (Aorta [4]) [µM]	Ratio IC50 (Calmodulin-1 [5])	Emax (Aorta [6]) [%]	Emax (Aorta [7]) [%]	inhibition (Aorta [8])	IC50 (Aorta [8]) [µM]	IC50 (Calmodulin-1 [1]) [µM]	IC50 (Calmodulin-1 [9]) [µM]	IC50 (Calmodulin-1 [10]) [µM]
O=C1C[C@@H](c2ccc(O)cc2)Oc2cc(O)cc(O)c21	Dose-dependent effect	–	–	–	–	–	–	–	–	–	–	–	–
O=c1cc(-c2ccccc2)oc2ccc(O)cc12 [6-HYDROXYFLAVONE]	Dose-dependent effect	Active	Active	Dose-dependent effect	20.8	3.89	105	51.8	Dose-dependent effect	112	5.17	–	–
O=c1cc(-c2ccccc2)oc2cc(O)ccc12 [7-HYDROXYFLAVONE]	Dose-dependent effect	–	–	Dose-dependent effect	37.8	0.54	80.6	40.4	Dose-dependent effect	167	37.1	–	–
C[N+](C)(C)CCOC(N)=O [CARBACHOL]	–	–	–	–	0.79	–	88.6	–	–	–	–	–	–
O=c1cc(-c2ccccc2)oc2cc(O)cc(O)c12 [CHRYSIN]	Dose-dependent effect	–	–	Dose-dependent effect	75.7	1.03	44.8	16	Dose-dependent effect	107	33.4	–	–
O=c1cc(-c2ccccc2)oc2ccccc12 [FLAVONE]	Dose-dependent effect	–	–	Dose-dependent effect	46	0.34	98.6	81	Dose-dependent effect	203	102	–	–
O=c1c(O)c(-c2ccccc2)oc2ccccc12 [FLAVONOL]	Dose-dependent effect	–	–	Dose-dependent effect	204	0.36	67.8	29.8	Dose-dependent effect	248	55.2	–	–
COc1ccc([C@@H]2CC(=O)c3c(O)cc(O[C@@H]4O[C@H](CO[C@@H]5O[C@@H](C)[C@H](O)[C@@H](O)[C@H]5O)[C@@H](O)[C@H](O)[C@H]4O)cc3O2)cc1O [HESPERIDIN]	–	–	–	–	–	–	–	–	–	–	–	74	70
COC(=O)C1=C(C)NC(C)=C(C(=O)OC)C1c1ccccc1[N+](=O)[O-] [NIFEDIPINE]	–	–	–	–	–	–	–	102	–	0.02	–	–	–
O=c1c(O)c(-c2ccc(O)c(O)c2)oc2cc(O)cc(O)c12 [QUERCETIN]	Dose-dependent effect	–	–	Dose-dependent effect	162	2.82	83.2	43.2	Dose-dependent effect	222	13	–	–
